Holding throughout (format): functional
In assay [1] the test system is Streptococcus pneumoniae. The assay is described as follows: In vitro antibacterial activity against 5649 strain of Streptococcus pneumoniae. The method in brief: (§1)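 MIC determined by standard agar dilution; values in μg/mL.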
For assay [2], the system named is Streptococcus pyogenes. The assay is described as follows: In vitro antibacterial activity against 930 strain of Streptococcus pyogenes. The method in brief: as §1
Assay [3] relates to Staphylococcus aureus. The assay can be described thus: In vitro antibacterial activity against 6538P strain of Staphylococcus aureus. The method in brief: as §1
Assay [4] has as its system Staphylococcus aureus. The assay is described as follows: In vitro antibacterial activity against A5177 strain of Staphylococcus aureus. The method, boiled down:
as §1

In assay [5] the test system is Streptococcus pyogenes. The assay can be described thus: In vitro antibacterial activity against PIU 2548 strain of Streptococcus pyogenes. The method in brief:
as §1

Assay [6] relates to Streptococcus pneumoniae. The assay is described as follows: In vitro antibacterial activity against ATCC 6303 strain of Streptococcus pneumoniae. The method in brief: as §1
In assay [7] the test system is Streptococcus pneumoniae. The assay is described as follows: In vitro antibacterial activity against 5979 strain of Streptococcus pneumoniae. The method, boiled down:
as §1

Assay [8] can be described thus: In vitro antibacterial activity against A-5278 strain of Staphylococcus aureus. Conditions: Staphylococcus aureus. The method, boiled down:
as §1

Assay [9] concerns Streptococcus pneumoniae. The assay is described as follows: In vivo antibacterial activity in mice infected with Streptococcus pneumoniae ATCC 6303.
The subject of assay [10] is Staphylococcus aureus. The assay can be described thus: In vivo antibacterial activity in mice infected with Staphylococcus aureus NCTC-10649M.
For a further assay, the system named is Haemophilus influenzae. The assay is described as follows: In vitro antibacterial activity against DILL strain of Haemophilus influenzae. The method in brief:
as §1

The test system of assay [11] is Mus musculus. The assay can be described thus: Effective dose when administered orally in mice infected with Staphylococcus aureus NCTC-10649M. Particulars: po. The method, boiled down: (§2)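 Mice infected intraperitoneally with 1000 × LD₅₀ (S. aureus) or […] × LD₅₀ (S. pneumoniae). Compound given orally (po) or subcutaneously (sc) at 1 and 5 h post-infection. ED₅₀ expressed in mg/kg/day with 95% confidence interval.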

Assay [12] concerns Mus musculus. The assay is described as follows: Effective dose when administered orally in mice infected with Streptococcus pneumoniae ATCC 6303. Particulars: po. The method in brief: as §2
Assay [13] deals with Mus musculus. The assay is described as follows: Effective dose when administered subcutaneously in mice infected with Staphylococcus aureus NCTC-10649M. Conditions: sc. The method, boiled down: as §2
The subject of assay [14] is Mus musculus. The assay can be described thus: Effective dose when administered subcutaneously in mice infected with Streptococcus pneumoniae ATCC 6303. Conditions: sc. The method, boiled down: as §2
[15] abbreviates: Streptococcus pneumoniae, ATCC 6303.

Values after ≈ are worked out from the molar mass of the structure shown. Some results are limits rather than exact numbers.

As for `CC[C@H]1OC(=O)/C(C)=C/[C@H](C)[C@@H](O[C@@H]2O[C@H](C)C[C@H](N(C)C)[C@H]2O)[C@@](C)(OC)C[C@@H](C)C(=O)[C@H](C)[C@H]2N(CCc3ccc(Oc4ccccc4)cc3)C(=O)O[C@]12C` (stereo in doubt; 14), the MIC with Streptococcus pneumoniae [1] was 2 µg/mL (≈ 2.52 µM); against Streptococcus pyogenes [2] (Streptococcus pyogenes), 6.2 µg/mL (≈ 7.82 µM); against Staphylococcus aureus [3], 3.1 µg/mL (≈ 3.91 µM); against Staphylococcus aureus [4] it was 3.1 µg/mL (≈ 3.91 µM); against Streptococcus pyogenes [5] (Streptococcus pyogenes), 1.56 µg/mL (≈ 1.97 µM); in the assay with Streptococcus pneumoniae [6] it was 1 µg/mL (≈ 1.26 µM). Also, the MIC in the assay on Streptococcus pneumoniae [7] was found to be 8 µg/mL (≈ 10.1 µM); in assay [8], 25 µg/mL (≈ 31.5 µM).

For the compound `CC[C@H]1OC(=O)[C@H](C)[C@@H](O[C@H]2C[C@@](C)(OC)[C@@H](O)[C@H](C)O2)[C@H](C)[C@@H](O[C@@H]2O[C@H](C)C[C@H](N(C)C)[C@H]2O)[C@](C)(OC)C[C@@H](C)C(=O)[C@H](C)[C@@H](O)[C@]1(C)O` [CLARITHROMYCIN], the MIC against Streptococcus pneumoniae [9] amounted to 0.004 µg/mL (≈ 0.00535 µM); against Staphylococcus aureus [10] it was 0.03 µg/mL (≈ 0.0401 µM).

Turning to `CC[C@H]1OC(=O)/C(C)=C/[C@H](C)[C@@H](O[C@@H]2O[C@H](C)C[C@H](N(C)C)[C@H]2O)[C@@](C)(OC)C[C@@H](C)C(=O)[C@H](C)[C@H]2N(CCc3cccs3)C(=O)O[C@]12C`, the MIC in the assay with Streptococcus pneumoniae [1] (Streptococcus pneumoniae) amounted to 0.5 µg/mL (≈ 0.707 µM); with Streptococcus pyogenes [2] (Streptococcus pyogenes) it was 25 µg/mL (≈ 35.4 µM); against Haemophilus influenzae, 16 µg/mL (≈ 22.6 µM); in the assay on Staphylococcus aureus [3] (Staphylococcus aureus), 0.39 µg/mL (≈ 0.552 µM); against Staphylococcus aureus [4] (Staphylococcus aureus), 0.39 µg/mL (≈ 0.552 µM); in the assay with Streptococcus pyogenes [5] (Streptococcus pyogenes) it was 0.2 µg/mL (≈ 0.283 µM). The MIC came to 0.125 µg/mL (≈ 0.177 µM) with Streptococcus pneumoniae [6] (setting [15]), 32 µg/mL (≈ 45.3 µM) in the assay on Streptococcus pneumoniae [7] and 50 µg/mL (≈ 70.7 µM) in assay [8].

Usually ED50 stands for the midpoint of the dose-response relation. Read a high ED50 as weaker potency. Take `CC[C@H]1OC(=O)/C(C)=C/[C@H](C)[C@@H](O[C@@H]2O[C@H](C)C[C@H](N(C)C)[C@H]2O)[C@@](C)(OC)C[C@@H](C)C2=NCCN3C(=O)O[C@@]1(C)[C@H]3[C@H]2C`: the MIC with Streptococcus pneumoniae [1] (Streptococcus pneumoniae) was found to be 1 µg/mL (≈ 1.61 µM); in the assay on Haemophilus influenzae it was 16 µg/mL (≈ 25.7 µM); in the assay with Staphylococcus aureus [3] (Staphylococcus aureus), 0.78 µg/mL (≈ 1.25 µM); in the assay with Staphylococcus aureus [4] (Staphylococcus aureus) it was 0.78 µg/mL (≈ 1.25 µM); with Streptococcus pyogenes [5] (Streptococcus pyogenes), 0.2 µg/mL (≈ 0.322 µM); in the assay on Streptococcus pneumoniae [9], 0.25 µg/mL (≈ 0.402 µM). In addition, the MIC is 0.05 µg/mL (≈ 0.0804 µM) in the assay with Staphylococcus aureus [10] and 0.25 µg/mL (≈ 0.402 µM) in the assay with Streptococcus pneumoniae [6] (setting [15]). In addition, the ED50 with Mus musculus [11] is 66.1 mg/kg/day; with Mus musculus [12], 8 mg/kg/day; in the assay on Mus musculus [13], greater than 40 mg/kg/day; in the assay with Mus musculus [14], 7.5 mg/kg/day.

`CC[C@H]1OC(=O)/C(C)=C/[C@H](C)[C@@H](O[C@@H]2O[C@H](C)C[C@H](N(C)C)[C@H]2O)[C@@](C)(OC)C[C@@H](C)C(=O)[C@H](C)[C@H]2N(CCCc3ccccc3)C(=O)O[C@]12C` (stereo in doubt; 10): the MIC against Streptococcus pneumoniae [1] (Streptococcus pneumoniae) is 2 µg/mL (≈ 2.8 µM); in the assay on Streptococcus pyogenes [2], 25 µg/mL (≈ 35 µM); with Staphylococcus aureus [3], 3.1 µg/mL (≈ 4.34 µM); against Staphylococcus aureus [4], 3.1 µg/mL (≈ 4.34 µM); against Streptococcus pyogenes [5], 0.78 µg/mL (≈ 1.09 µM); with Streptococcus pneumoniae [6] (setting [15]) it was 1 µg/mL (≈ 1.4 µM). The MIC in the assay on Streptococcus pneumoniae [7] turned out to be 64 µg/mL (≈ 89.5 µM); in [8], 50 µg/mL (≈ 69.9 µM).

Take `CC[C@H]1OC(=O)/C(C)=C/[C@H](C)[C@@H](O[C@@H]2O[C@H](C)C[C@H](N(C)C)[C@H]2O)[C@@](C)(OC)C[C@@H](C)C(=O)[C@H](C)[C@H]2N(CCc3ccc(Br)cc3)C(=O)O[C@]12C`: the MIC in the assay with Streptococcus pneumoniae [1] (Streptococcus pneumoniae) came out at 1 µg/mL (≈ 1.28 µM); with Streptococcus pyogenes [2] (Streptococcus pyogenes), 6.2 µg/mL (≈ 7.95 µM); against Haemophilus influenzae, 16 µg/mL (≈ 20.5 µM); against Staphylococcus aureus [3] (Staphylococcus aureus), 0.39 µg/mL (≈ 0.5 µM); against Staphylococcus aureus [4] (Staphylococcus aureus), 0.39 µg/mL (≈ 0.5 µM); in the assay with Streptococcus pyogenes [5] (Streptococcus pyogenes) it was 0.39 µg/mL (≈ 0.5 µM). Further, the MIC in the assay with Streptococcus pneumoniae [9] was 0.125 µg/mL (≈ 0.16 µM); in the assay on Staphylococcus aureus [10] it was 0.39 µg/mL (≈ 0.5 µM); in the assay with Streptococcus pneumoniae [6] (setting [15]), 0.125 µg/mL (≈ 0.16 µM); against Streptococcus pneumoniae [7], 16 µg/mL (≈ 20.5 µM); in assay [8], 25 µg/mL (≈ 32.1 µM). Further, the ED50 in the assay on Mus musculus [11] and with Mus musculus [12] was greater than 100 mg/kg/day in each case.

For the compound `CC[C@H]1OC(=O)/C(C)=C/[C@H](C)[C@@H](O[C@@H]2O[C@H](C)C[C@H](N(C)C)[C@H]2O)[C@@](C)(OC)C[C@@H](C)C(=O)[C@H](C)[C@H]2N(CCc3cccc(OC)c3)C(=O)O[C@]12C`, the MIC against Streptococcus pneumoniae [1] (Streptococcus pneumoniae) came to 2 µg/mL (≈ 2.74 µM); against Streptococcus pyogenes [2] (Streptococcus pyogenes), 25 µg/mL (≈ 34.2 µM); against Haemophilus influenzae, 16 µg/mL (≈ 21.9 µM); against Staphylococcus aureus [3] (Staphylococcus aureus), 0.39 µg/mL (≈ 0.534 µM); in the assay on Staphylococcus aureus [4] (Staphylococcus aureus), 0.39 µg/mL (≈ 0.534 µM); against Streptococcus pyogenes [5] (Streptococcus pyogenes) it was 0.39 µg/mL (≈ 0.534 µM). Besides, the MIC against Streptococcus pneumoniae [9] stood at 0.25 µg/mL (≈ 0.342 µM); with Staphylococcus aureus [10], 0.39 µg/mL (≈ 0.534 µM); in the assay with Streptococcus pneumoniae [6] (setting [15]), 0.25 µg/mL (≈ 0.342 µM); in the assay with Streptococcus pneumoniae [7] it was 64 µg/mL (≈ 87.6 µM). Further, the ED50 with Mus musculus [11] and with Mus musculus [12] was greater than 100 mg/kg/day throughout.

For `CC[C@H]1OC(=O)/C(C)=C/[C@H](C)[C@@H](O[C@@H]2O[C@H](C)C[C@H](N(C)C)[C@H]2O)[C@@](C)(OC)C[C@@H](C)C(=O)[C@H](C)[C@H]2N(CCc3ccc([N+](=O)[O-])cc3)C(=O)O[C@]12C`, the MIC in the assay on Streptococcus pneumoniae [1] (Streptococcus pneumoniae) turned out to be 1 µg/mL (≈ 1.34 µM); in the assay on Streptococcus pyogenes [2] (Streptococcus pyogenes), 25 µg/mL (≈ 33.5 µM); in the assay with Haemophilus influenzae, 16 µg/mL (≈ 21.5 µM); in the assay on Staphylococcus aureus [3] (Staphylococcus aureus), 0.1 µg/mL (≈ 0.134 µM); in the assay with Staphylococcus aureus [4] (Staphylococcus aureus) it was 0.1 µg/mL (≈ 0.134 µM); with Streptococcus pyogenes [5] (Streptococcus pyogenes), 0.1 µg/mL (≈ 0.134 µM). Also, the MIC in the assay on Streptococcus pneumoniae [9] worked out at 0.06 µg/mL (≈ 0.0804 µM); against Staphylococcus aureus [10] it was 0.1 µg/mL (≈ 0.134 µM); against Streptococcus pneumoniae [6] (setting [15]), 0.06 µg/mL (≈ 0.0804 µM); in the assay on Streptococcus pneumoniae [7] it was 64 µg/mL (≈ 85.8 µM); in [8], 50 µg/mL (≈ 67 µM). Besides, the ED50 in the assay on Mus musculus [11] is 50.1 mg/kg/day; in the assay on Mus musculus [12], greater than 20 mg/kg/day; in the assay with Mus musculus [13], greater than 40 mg/kg/day; with Mus musculus [14], greater than 8 mg/kg/day.
